# Test results taken from ChEMBL document CHEMBL1938272 (Bioorg Med Chem, 2012).
# Legend:
# Aromatase [1] = target: T1, Aromatase (Homo sapiens, UniProt P11511); settings: 2 h, read-out: Imax
# T1 sequence (P11511 whole entry): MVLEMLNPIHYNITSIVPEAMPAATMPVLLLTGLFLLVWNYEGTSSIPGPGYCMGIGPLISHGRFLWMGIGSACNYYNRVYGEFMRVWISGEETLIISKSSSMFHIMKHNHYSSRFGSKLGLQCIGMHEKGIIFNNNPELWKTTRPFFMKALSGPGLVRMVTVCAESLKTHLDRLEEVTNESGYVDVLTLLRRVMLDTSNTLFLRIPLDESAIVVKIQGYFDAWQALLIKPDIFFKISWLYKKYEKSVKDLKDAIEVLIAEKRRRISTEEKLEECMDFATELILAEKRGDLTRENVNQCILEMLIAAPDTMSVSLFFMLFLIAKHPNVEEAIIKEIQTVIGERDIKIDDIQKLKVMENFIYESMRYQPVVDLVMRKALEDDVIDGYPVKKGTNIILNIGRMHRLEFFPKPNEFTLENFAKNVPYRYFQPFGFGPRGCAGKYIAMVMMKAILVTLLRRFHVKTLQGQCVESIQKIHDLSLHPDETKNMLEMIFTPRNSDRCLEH
# [2] = target: NAD(P)H dehydrogenase [quinone] 1 (Mus musculus) (UniProt Q64669); assay: Induction of QR1-mediated cytoprotective activity in mouse BPrc1 cells at 50 uM assessed as cell survival; type: cell-based
# NAD(P)H dehydrogenase [quinone] 1 (Mus musculus), sequence (Q64669 whole entry): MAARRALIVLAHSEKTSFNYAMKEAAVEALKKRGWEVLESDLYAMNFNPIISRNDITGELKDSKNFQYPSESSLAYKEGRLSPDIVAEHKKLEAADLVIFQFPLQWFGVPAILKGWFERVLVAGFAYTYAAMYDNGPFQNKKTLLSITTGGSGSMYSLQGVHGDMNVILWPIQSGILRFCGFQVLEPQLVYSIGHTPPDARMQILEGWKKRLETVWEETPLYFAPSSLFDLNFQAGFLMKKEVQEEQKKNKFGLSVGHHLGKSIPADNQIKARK
# Aromatase [3] = target: T1, Aromatase
# [4] = target: NAD(P)H dehydrogenase [quinone] 1 (Mus musculus) (UniProt Q64669); assay: Induction of QR1 activity in mouse BPrc1 cells using MTT as substrate by spectrophotometry; type: cell-based
# MCF7 = assay: Antiproliferative activity against human MCF7 cells after 72 hrs by SRB assay; type: functional, cell-based; settings: MCF7, 72 h
# Summary of the method: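 MCF-7 breast cancer cells exposed to serially diluted compounds (DMSO) for 72 h at 37 °C in CO2 incubator; fixed with 10% trichloroacetic acid, stained with 0.4% SRB, OD read at 515 nm. Zero-day control of 1 × 10^4 cells per well processed after 30 min. Survival = (OD test − OD zero-day)/(OD control − OD zero-day) × 100; IC50 from survival.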
# [5] = target: NAD(P)H dehydrogenase [quinone] 1 (Mus musculus) (UniProt Q64669); assay: Induction of QR1 activity in mouse Hepa-1c1c7 cells using MTT as substrate by spectrophotometry; type: cell-based
# Summary of the method: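 Mouse hepatoma Hepa 1c1c7 cells were incubated with compound, then permeabilised with digitonin. QR1 activity was read as MTT reduction to formazan at 595 nm, with crystal violet total protein run in parallel. Induction ratio is activity versus control; CD is the concentration doubling activity, derived only when the ratio is above 2.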
# HEK293 = assay: Inhibition of TNFalpha-activated NF-kappaB expressed in HEK293 cells at 50 uM by luciferase reporter gene assay; type: cell-based
# [6] = test system: Radical scavenging activity; assay: Antioxidant activity assessed as DPPH free radical scavenging activity at 400 uM after 30 mins by spectrophotometry; type: functional
# [7] = target: NAD(P)H dehydrogenase [quinone] 1 (Mus musculus) (UniProt Q64669); assay: Induction of QR1-mediated cytoprotective activity in mouse Hepa-1c1c7 cells at 50 uM assessed as cell survival; type: cell-based
# [8] = target: NAD(P)H dehydrogenase [quinone] 1 (Mus musculus) (UniProt Q64669); assay: Induction of QR1 activity in mouse TAOc1 mutant Hepa cells using MTT as substrate by spectrophotometry; type: cell-based
# RAW264.7 = assay: Antiinflammatory activity in mouse RAW264.7 cells assessed as inhibition of LPS-induced NO production at 40 uM preincubated for 30 mins before LPS challenge by Griess method
# [9] = target: NAD(P)H dehydrogenase [quinone] 1 (Mus musculus) (UniProt Q64669); assay: Induction of QR1-mediated cytoprotective activity in mouse TAOc1 mutant Hepa cells at 50 uM assessed as cell survival; type: cell-based
Structure (SMILES),inhibition at 50 µM (Aromatase [1]),Survival [2],IC50 (Aromatase [3]),CD [4],IC50 (MCF7),CD [5],inhibition (HEK293),inhibition [6],Survival [7],CD [8],inhibition at 40 µM (RAW264.7),Survival [9]
Brc1cccc(-c2nsc(-c3cccc(Br)c3)n2)c1,48.4%,92.3%,> 50 µM,6.5 µM,31 µM,0.059 µM,0%,1%,79.3%,2.5 µM,22.8%,77.7%
Clc1ccc(-c2nsc(-c3ccc(Cl)c(Cl)c3)n2)cc1Cl,23%,,> 50 µM,,23.5 µM,,,9.6%,80%,,21.5%,
Cc1cc(Br)ccc1-c1nsc(-c2ccc(Br)cc2C)n1,47.8%,95.9%,> 50 µM,,39.8 µM,,6.7%,2.2%,71.3%,,23.3%,68.6%
Cc1c(Cl)cccc1-c1nsc(-c2cccc(Cl)c2C)n1,19.8%,100%,> 50 µM,38.2 µM,30.3 µM,4 µM,20.3%,2.3%,96%,48.7 µM,24.5%,68%
O=[N+]([O-])c1ccc(-c2nsc(-c3ccc([N+](=O)[O-])cc3)n2)cc1,29.4%,,> 50 µM,,,,,7.3%,78.9%,,1.6%,
Brc1ccc(-c2nsc(-c3ccc(Br)cc3)n2)cc1,37.4%,60.3%,> 50 µM,,,,0%,0.8%,87%,,17.1%,80.1%
Brc1ccccc1-c1nsc(-c2ccccc2Br)n1,44.8%,100%,> 50 µM,,35 µM,,0%,1.8%,72.5%,,9.1%,99.1%
Oc1ccc(/C=C/c2cc(O)cc(O)c2)cc1,,86.3%,,,,,,,88.7%,,,86.3%
Ic1cccc(-c2nsc(-c3cccc(I)c3)n2)c1,30.6%,77.3%,> 50 µM,,37.1 µM,3.1 µM,0%,14.3%,103%,,15.6%,73.6%
Clc1ccc(-c2nsc(-c3ccc(Cl)cc3)n2)cc1,9.7%,79.3%,> 50 µM,,,4 µM,0%,2.7%,78.3%,,5.1%,77.8%
N#Cc1cccc(-c2nsc(-c3cccc(C#N)c3)n2)c1,22.1%,,> 50 µM,,,,,1.4%,57.9%,,26.4%,
Fc1ccc(-c2nsc(-c3ccc(F)cc3)n2)cc1,45.2%,86.4%,> 50 µM,,18.8 µM,,0%,6.9%,96.3%,,22.2%,83%
Clc1ccccc1-c1nsc(-c2ccccc2Cl)n1,49.7%,83.8%,> 50 µM,34.6 µM,35.8 µM,,,2.8%,75.2%,44.3 µM,-5.9%,100%
Clc1ccc(-c2nsc(-c3ccc(Cl)cc3Cl)n2)c(Cl)c1,40.3%,89.8%,> 50 µM,,,,,2.9%,30.6%,,25%,82.4%
FC(F)(F)c1ccc(-c2nsc(-c3ccc(C(F)(F)F)cc3)n2)cc1,41%,71%,> 50 µM,,,,0%,2.5%,97.9%,,8.5%,91%
Fc1cccc(-c2nsc(-c3cccc(F)c3)n2)c1,41.8%,73.5%,> 50 µM,,34.5 µM,,,1.3%,77.6%,,3.2%,77.1%
Clc1ccc(Cl)c(-c2nsc(-c3cc(Cl)ccc3Cl)n2)c1,16.6%,94.7%,> 50 µM,44.5 µM,17.8 µM,,,1%,88.1%,41 µM,17.9%,82.8%
Ic1ccc(-c2nsc(-c3ccc(I)cc3)n2)cc1,36.7%,,> 50 µM,,,,0%,,105%,,20.3%,
CC(C)(C)c1ccc(-c2nsc(-c3ccc(C(C)(C)C)cc3)n2)cc1,43.5%,85.1%,> 50 µM,,,27.7 µM,0%,2.9%,47.5%,,0.5%,74.1%
COc1ccc(-c2nsc(-c3ccc(OC)cc3)n2)cc1,11.1%,,> 50 µM,,17.4 µM,,,3.1%,94.2%,,1.7%,
Oc1ccc(CCc2cc(O)cc(O)c2)cc1 [DIHYDRORESVERATROL],37.8%,,> 50 µM,,30.3 µM,,16.7%,14.7%,82.6%,,36.2%,
c1ccc2cc(-c3nsc(-c4ccc5ccccc5c4)n3)ccc2c1,15.8%,98.1%,> 50 µM,,,,,1.1%,88.8%,,0.5%,96.9%
Fc1ccccc1-c1nsc(-c2ccccc2F)n1,53.2%,88.4%,> 50 µM,,31.4 µM,,,3.8%,86.2%,,24.6%,82.5%
Cc1ccc(-c2nsc(-c3ccc(C)cc3)n2)cc1,21.3%,,> 50 µM,,,,,7.2%,96.8%,,9.6%,
Oc1ccc(/C=C\c2cc(O)cc(O)c2)cc1,,77.8%,,49.7 µM,,,,,89.3%,,,100%
N#Cc1ccc(-c2nsc(-c3ccc(C#N)cc3)n2)cc1,38.5%,,> 50 µM,,31.3 µM,,,6%,46.2%,,-0.4%,
Cc1ccc(-c2nsc(-c3ccc(C)cc3Br)n2)c(Br)c1,48.3%,,> 50 µM,,,,0%,3.4%,49.6%,,25%,
CCCCc1ccc(-c2nsc(-c3ccc(CCCC)cc3)n2)cc1,35.5%,,> 50 µM,,,,,2.1%,100%,,-3.5%,
Clc1cccc(-c2nsc(-c3cccc(Cl)c3Cl)n2)c1Cl,45.9%,56.3%,> 50 µM,,10.2 µM,2 µM,0%,11.1%,47%,,21.4%,74.5%
FC(F)(F)c1ccccc1-c1nsc(-c2ccccc2C(F)(F)F)n1,21.6%,81%,> 50 µM,,,,0%,2.9%,88.8%,,6.7%,89.8%
